According to ChEMBL document CHEMBL1123228, “Enantiomers of 3-(3,4-dihydroxyphenyl)- and 3-(3-hydroxyphenyl)-N-n-propylpiperidine: central pre- and postsynaptic dopaminergic effects and pharmacokinetics” (J Med Chem, 1986):

Legend:
[1] = tested on: Rattus norvegicus; assay: Presynaptic activity at the level of DA metabolism was determined at dose 45 umol/kg on striatal level of DOPAC; assay type: functional
Outline: (§1)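 Female Wistar rats given 45 μmol/kg sc; striatal DOPAC and HVA measured by HPLC with electrochemical detection, compared with saline controls by Student's t test.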

[2] = tested on: Rattus norvegicus; assay: Presynaptic activity at the level of DA metabolism was determined at dose 45 umol/kg on striatal level of HVA; assay type: functional; outline: as §1
[3] = species: Rattus norvegicus; assay: Dopa accumulation was evaluated in corpus striatum of male Sprague-Dawley rat; assay type: functional
Outline: (§2)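 Male Sprague-Dawley rats, 200–300 g; drug in saline given sc after NSD 1015 decarboxylase inhibition; Dopa measured by HPLC with electrochemical detection. Dose-response curves from four to six dose levels per substance and brain area; ED50 estimated as the dose giving half-maximal decrease of Dopa level.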

[4] = species: Rattus norvegicus; assay: Dopa accumulation was evaluated in limbic system of male Sprague-Dawley rat; assay type: functional; outline: as §2
[5] = tested on: Rattus norvegicus; assay: Motor activity effect in reserpinized rat with tropolone pretreatment at 50 umol/kg, ip expressed as accumulation counts 0-30 min after treatment; assay type: functional
Outline: (§3)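 Male Sprague-Dawley rats given reserpine 5 mg/kg ip 18 h before; some also given tropolone 50 mg/kg 30 min before. Compound given sc in the neck, or ip where stated. Locomotion recorded by photocell motility meters, one rat per cage, as accumulated counts over 0–30 min, mean ± SEM.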

[6] = tested on: Rattus norvegicus; assay: Motor activity effect in reserpinized rat at 213 umol/kg, sc expressed as accumulation counts 0-30 min after treatment; assay type: functional
[7] = tested on: Rattus norvegicus; assay: Motor activity effect in reserpinized rat with tropolone pretreatment at 10 umol/kg, ip expressed as accumulation counts 0-30 min after treatment; assay type: functional; outline: as §3
[8] = tested on: Rattus norvegicus; assay: Level of compound in rat intraperitoneally; assay type: functional, organism-based
[9] = tested on: Rattus norvegicus; assay: Level of compound in rat striatum at dose 45 umol/kg administered subcutaneously; assay type: functional, organism-based
Outline: (§4)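 Female Wistar rats (170–200 g) given 45 μmol/kg ip or sc, killed 60 min later. Striatum, cerebellum and cortex were frozen and homogenised in 0.1 M perchloric acid, purified on Sephadex G10 and analysed by HPLC-ECD. O-methyl metabolite was read at 27% methanol and 750 mV. Values pmol/g tissue, n = 3.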

[10] = tested on: Rattus norvegicus; assay: Level of compound 5 in rat cerebellum at dose 45 umol/kg administered intraperitoneally; assay type: functional, organism-based; outline: as §4
[11] = tested on: Rattus norvegicus; assay: Level of compound 5 in rat cerebellum at dose 45 umol/kg administered subcutaneously; assay type: functional, organism-based; outline: as §4
[12] = tested on: Rattus norvegicus; assay: Level of compound 5 in rat cortex at dose 45 umol/kg administered intraperitoneally; assay type: functional, organism-based; outline: as §4
[13] = tested on: Rattus norvegicus; assay: Level of compound 5 in rat cortex at dose 45 umol/kg administered subcutaneously; assay type: functional, organism-based; outline: as §4
[14] = tested on: Rattus norvegicus; assay: Level of compound 5 in rat intraperitoneally; assay type: functional, organism-based; outline: as §4
[15] = tested on: Rattus norvegicus; assay: Level of compound 5 in rat striatum at dose 45 umol/kg administered subcutaneously; assay type: functional, organism-based; outline: as §4
[16] = tested on: Rattus norvegicus; assay: Level of compound in rat cerebellum at dose 45 umol/kg administered intraperitoneally; assay type: functional, organism-based; outline: as §4
[17] = tested on: Rattus norvegicus; assay: Level of compound in rat cerebellum at dose 45 umol/kg administered subcutaneously; assay type: functional, organism-based; outline: as §4
[18] = tested on: Rattus norvegicus; assay: Level of compound in rat cortex at dose 45 umol/kg administered intraperitoneally; assay type: functional, organism-based; outline: as §4
[19] = tested on: Rattus norvegicus; assay: Level of compound in rat cortex at dose 45 umol/kg administered subcutaneously; assay type: functional, organism-based; outline: as §4
[20] = tested on: Rattus norvegicus; assay: Motor activity effect in reserpinized rat at 13 umol/kg, sc expressed as accumulation counts 0-30 min after treatment; assay type: functional
[21] = tested on: Rattus norvegicus; assay: Level of compound in rat striatum at dose 45 umol/kg administered subcutaneously.; assay type: functional, organism-based; outline: as §4
[22] = Michaelis-Menten constant was measured against adenylate cyclase stimulation of cAMP formation in striatal homogenates; assay type: ADME, tissue-based; details: tissue homogenate
[23] = tested on: catechol-O-methyl transferase; assay: Michaelis-Menten constant was measured for O-methylation (probably meta) by catechol-O-methyl transferase; assay type: ADME
Outline: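 Crude rat liver COMT (105000g supernatant) at 37°C for 15 min with 0.1–0.00125 mM substrate, S-adenosyl-L-methionine, 10 mM MgCl2 and 50 mM phosphate pH 7.4 (final). Reaction stopped with perchloric acid; O-methyl product measured by HPLC-ECD. Km from Lineweaver-Burk plots, four experiments, each concentration in triplicate.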

[24] = molecular target: D(1A) dopamine receptor (Rattus norvegicus, UniProt P18901); assay: In vitro affinity against Dopamine receptor D1 using [3H]SCH-23390 radioligand in rat striatal homogenate.
[25] = molecular target: D(2) dopamine receptor (Rattus norvegicus, UniProt P61169); assay: In vitro affinity against Dopamine receptor D2 using [3H]DP-5,6-ADTN radioligand in rat striatal homogenate.
[26] = species: Rattus norvegicus; assay: Dopa accumulation was evaluated in limbic system of male Sprague-Dawley rat.; assay type: functional; outline: as §2
[27] = tested on: Rattus norvegicus; assay: Motor activity effect in reserpinized rat at 50 umol/kg, sc expressed as accumulation counts 0-30 min after treatment; assay type: functional; outline: as §3
[28] = tested on: Rattus norvegicus; assay: Motor activity effect in reserpinized rat with tropolone pretreatment at 5 umol/kg, sc expressed as accumulation counts 0-30 min after treatment; assay type: functional; outline: as §3
[29] = tested on: Rattus norvegicus; assay: Level of compound in rat striatum in the absence of tropolone at dose 40 umol/kg; assay type: functional, organism-based
Outline: (§5)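 Female Wistar rats (170–200 g), compound sc in saline (1 mL/kg), killed 60 min later, with or without tropolone (50 mg/kg ip) before dosing. Striatum, cerebellum and cortex were extracted in perchloric acid, cleaned on Sephadex G10 and analysed by HPLC-ECD (pH 4.0, 15% methanol, 600 mV). Recovery-corrected, n = 3.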

[30] = tested on: Rattus norvegicus; assay: Level of compound in rat striatum by pretreatment of tropolone (50 mg/kg, ip, 30min) at dose 40 umol/kg; assay type: functional, organism-based; outline: as §5
[31] = tested on: Rattus norvegicus; assay: Level of compound in rat cortex in the absence of tropolone at dose 40 umol/kg; assay type: functional, organism-based; outline: as §5
[32] = tested on: Rattus norvegicus; assay: Level of compound in rat cortex in the absence of tropolone at dose 8 umol/kg; assay type: functional, organism-based; outline: as §5
[33] = tested on: Rattus norvegicus; assay: Level of compound in rat striatum at dose 40 umol/kg; assay type: functional, organism-based; outline: as §5
[34] = tested on: Rattus norvegicus; assay: Level of compound in rat striatum at dose 8 umol/kg; assay type: functional, organism-based; outline: as §5
[35] = tested on: Rattus norvegicus; assay: Level of compound in rat striatum by pretreatment of tropolone (50 mg/kg, ip, 30min) at dose 8 umol/kg; assay type: functional, organism-based; outline: as §5
[36] = tested on: Rattus norvegicus; assay: Level of compound in rat cerebellum at dose 40 umol/kg; assay type: functional, organism-based; outline: as §5
[37] = tested on: Rattus norvegicus; assay: Level of compound in rat cerebellum at dose 8 umol/kg; assay type: functional, organism-based; outline: as §5
[38] = tested on: Rattus norvegicus; assay: Level of compound in rat cerebellum by pretreatment of tropolone (50 mg/kg, ip, 30min) at dose 8 umol/kg; assay type: functional, organism-based; outline: as §5
[39] = tested on: Rattus norvegicus; assay: Level of compound in rat cerebellum in the absence of tropolone at dose 40 umol/kg; assay type: functional, organism-based; outline: as §5
[40] = tested on: Rattus norvegicus; assay: Level of compound in rat cerebellum in the absence of tropolone at dose 8 umol/kg; assay type: functional, organism-based; outline: as §5
[41] = tested on: Rattus norvegicus; assay: Level of compound in rat cortex at dose 40 umol/kg; assay type: functional, organism-based; outline: as §5
[42] = tested on: Rattus norvegicus; assay: Level of compound in rat cortex at dose 8 umol/kg; assay type: functional, organism-based; outline: as §5
[43] = tested on: Rattus norvegicus; assay: Level of compound in rat cortex by pretreatment of tropolone (50 mg/kg, ip, 30min) at dose 40 umol/kg; assay type: functional, organism-based; outline: as §5
[44] = tested on: Rattus norvegicus; assay: Level of compound in rat cortex by pretreatment of tropolone (50 mg/kg, ip, 30min) at dose 8 umol/kg; assay type: functional, organism-based; outline: as §5
[45] = species: Rattus norvegicus; assay: Maximal cAMP production in rat striatal homogenates.; assay type: functional
Outline: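 cAMP formation in rat striatal homogenates was read with an automated adenylate cyclase assay.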

[46] = Ratio of Vmax/Km was measured; assay type: ADME
Outline: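 Crude COMT from rat liver (KCl homogenate, 105000g supernatant). Incubated at 37 °C in 50 mM phosphate buffer pH 7.4 with 10 mM MgCl2, S-adenosyl-L-methionine ([…] as printed), and substrate at 0.1–0.00125 mM (final concentrations), 15 min. Stopped with perchloric acid; the O-methylated product was measured by HPLC-electrochemical detection. Km and Vmax from Lineweaver-Burk plots of four experiments, each concentration run in triplicate.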

[47] = species: Rattus norvegicus; assay: Dopa accumulation was evaluated in corpus striatum of male Sprague-Dawley rat.; assay type: functional; outline: as §2
[48] = tested on: Rattus norvegicus; assay: Level of compound in rat cerebellum by pretreatment of tropolone (50 mg/kg, ip, 30min) at dose 40 umol/kg; assay type: functional, organism-based; outline: as §5

D(2) dopamine receptor, sequence (P61169 whole entry): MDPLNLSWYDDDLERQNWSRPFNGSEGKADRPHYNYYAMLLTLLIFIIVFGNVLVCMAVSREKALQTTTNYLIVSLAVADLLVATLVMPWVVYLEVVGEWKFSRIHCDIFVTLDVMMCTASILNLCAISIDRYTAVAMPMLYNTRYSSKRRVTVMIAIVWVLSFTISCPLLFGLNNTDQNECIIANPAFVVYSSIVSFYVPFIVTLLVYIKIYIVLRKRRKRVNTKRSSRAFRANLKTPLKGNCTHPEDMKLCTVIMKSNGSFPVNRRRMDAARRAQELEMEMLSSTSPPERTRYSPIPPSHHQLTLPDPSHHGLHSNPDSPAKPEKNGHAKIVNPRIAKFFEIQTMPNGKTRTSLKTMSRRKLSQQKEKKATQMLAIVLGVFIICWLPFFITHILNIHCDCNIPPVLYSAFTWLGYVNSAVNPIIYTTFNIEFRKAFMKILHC
D(1A) dopamine receptor, sequence (P18901 whole entry): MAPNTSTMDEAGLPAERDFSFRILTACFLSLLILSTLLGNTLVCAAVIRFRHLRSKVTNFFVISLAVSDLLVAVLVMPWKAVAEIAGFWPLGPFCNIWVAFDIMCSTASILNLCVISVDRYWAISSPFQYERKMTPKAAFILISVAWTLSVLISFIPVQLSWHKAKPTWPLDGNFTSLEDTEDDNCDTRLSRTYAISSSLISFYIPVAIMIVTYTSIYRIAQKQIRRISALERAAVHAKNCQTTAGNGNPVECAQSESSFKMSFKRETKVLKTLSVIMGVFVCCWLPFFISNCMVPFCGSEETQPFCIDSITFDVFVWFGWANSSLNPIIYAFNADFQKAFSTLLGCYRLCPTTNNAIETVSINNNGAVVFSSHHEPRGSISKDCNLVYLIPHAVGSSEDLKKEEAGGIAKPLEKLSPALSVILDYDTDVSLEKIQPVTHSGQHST

CCCN1CCC[C@@H](c2cccc(O)c2)C1 [PRECLAMOL]
Control [1]: 118% | Control [2]: 123% | ED50 [3]: 1.7 µmol/kg | ED50 [4]: 0.8 µmol/kg | Motor activity [5]: 77 | Motor activity [6]: 12 | Motor activity [7]: 23 | Level [8]: 5380 pmol/g | Level [9]: 20300 pmol/g | Level [10]: 104 pmol/g | Level [11]: 174 pmol/g | Level [12]: 280 pmol/g | Level [13]: 243 pmol/g | Level [14]: 174 pmol/g | Level [15]: 89 pmol/g | Level [16]: 3430 pmol/g | Level [17]: 16100 pmol/g | Level [18]: 5790 pmol/g | Level [19]: 21100 pmol/g

CCCN1CCC[C@H](c2cccc(O)c2)C1
Control [1]: 50% | Control [2]: 32% | ED50 [3]: 1.3 µmol/kg | ED50 [4]: 1 µmol/kg | Motor activity [20]: 78 | Level [21]: 17600 pmol/g | Level [8]: 7040 pmol/g | Level [10]: 98 pmol/g | Level [11]: 114 pmol/g | Level [12]: 243 pmol/g | Level [13]: 211 pmol/g | Level [14]: 151 pmol/g | Level [15]: 93 pmol/g | Level [16]: 4910 pmol/g | Level [17]: 15200 pmol/g | Level [18]: 7410 pmol/g | Level [19]: 18300 pmol/g

CCCN1CCC[C@@H](c2ccc(O)c(O)c2)C1
Km [22]: 21 µM | Km [23]: 77 µM | Ki [24]: 13.5 µM | Ki [25]: 0.012 µM | Control [1]: 83% | Control [2]: 65% | ED50 [26]: 8.5 µmol/kg | Motor activity [27]: 78 | Motor activity [28]: 69 | Level [29]: 61 pmol/g | Level [30]: 9720 pmol/g | Level [31]: 167 pmol/g | Level [32]: 16 pmol/g | Level [33]: 10300 pmol/g | Level [34]: 2330 pmol/g | Level [35]: 2540 pmol/g | Level [36]: 9160 pmol/g | Level [37]: 2020 pmol/g | Level [38]: 2290 pmol/g | Level [39]: 63 pmol/g | Level [40]: 10 pmol/g | Level [41]: 17000 pmol/g | Level [42]: 3410 pmol/g | Level [43]: 13200 pmol/g | Level [44]: 3250 pmol/g | Production (pM (mg of protein)-1) [45]: 138 | Ratio [46]: 485 | ED50 [47]: 8.2 µmol/kg | Level [48]: 9330 pmol/g
